Data on one molecule can be found in ChEMBL document CHEMBL5042480, “3CL Protease Inhibitors with an Electrophilic Arylketone Moiety as Anti-SARS-CoV-2 Agents” (J Med Chem, 2022).

Active and inactive are the calls of the source.

Broadly, the Vd is the apparent volume that relates the amount in the body to the concentration in plasma or blood. One may read the Tmax as the time at which the peak concentration occurs. For orientation: AUC(0-t) means the area under the concentration-time curve up to a stated or last time point. A word on the bioavailability: it is the share of a dose that reaches the circulation, judged against a reference dose that is usually intravenous. As usually defined, the Ki is the dissociation constant of the complex between target and ligand, obtained from inhibition or displacement. In general, AUC(0-inf) refers to total exposure, with the tail of the curve extrapolated. Broadly, the MRT is the average time that molecules of a dose stay in the body. By half-life is commonly meant the time needed for the level to fall by half in the phase considered.

In one data set the target is Cytochrome P450 2C9 (Homo sapiens, UniProt P11712). Nature of the data set: Inhibition of CYP2C9 in human liver microsome at 10 uM. Type of data set: toxicity. Conditions: microsomes. An outline of the steps: (§1)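 Human liver microsomes (0.1 mg protein/mL) were mixed with compound at 10 μM and probe substrates in phosphate buffer pH 7.4: tacrine (CYP1A2), paclitaxel (2C8), tolbutamide (2C9), dextromethorphan (2D6) and midazolam (3A4). Reactions were started with an NADPH-generating system, run 10 min at 37 °C and stopped with acetonitrile. Metabolites were measured by LC/MS/MS and activity expressed as % remaining versus the no-inhibitor control.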

Data set [1] is described as follows: Drug metabolism in human hepatocytes assessed as amide hydrolysis mediated HC-7 metabolite formation at 10 uM incubated upto 2 hrs by LC/UV/MS analysis. Type of data set: ADME, cell-based, Hepatocyte. An outline of the steps:
(§2)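 Hepatocytes were suspended at 6 × 10^5 viable cells/mL in KHB buffer and given compound at 10 μM. Incubation was 0 and 2 h at 37 °C under 5% CO2, stopped with acetonitrile. After centrifugation, supernatant metabolites were analysed by LC/UV/MS.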

Data set [2] can be described thus: Drug metabolism in rat hepatocytes assessed as amide hydrolysis mediated HC-6 metabolite formation at 10 uM incubated upto 2 hrs by LC/UV/MS analysis. Type of data set: ADME, cell-based, Hepatocyte. An outline of the steps: as §2
Data set [3] is described as follows: Volume of distribution in overnight-fasted Wistar rat at 0.1 mg/kg, iv measured upto 7 hrs by quadrupole mass spectrometry coupled UFLC analysis. As to conditions: in vivo. Type of data set: ADME, organism-based. The essentials: (§3)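 Conscious, freely moving male Wistar rats received compound in saline at 4 mL/kg, either i.v. via jugular vein at 0.1 mg/kg or by oral gavage at 0.5 mg/kg. Cannula blood was sampled up to 7 h and plasma measured by LC-MS/MS. Analysis was noncompartmental (trapezoidal AUC); Cmax and tmax were taken as observed, and t1/2 from log-linear terminal regression over at least 3 points. Mean ± SD, n = 5.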

Data set [4] can be described thus: Drug metabolism in human hepatocytes assessed as amide hydrolysis mediated HC-6 metabolite formation at 10 uM incubated upto 2 hrs by LC/UV/MS analysis. Type of data set: ADME, cell-based, Hepatocyte. The essentials: as §2
Data set [5] can be described thus: Tmax in overnight-fasted Wistar rat at 0.5 mg/kg, po measured upto 7 hrs by quadrupole mass spectrometry coupled UFLC analysis. Type of data set: ADME, organism-based. Conditions: in vivo. The essentials:
as §3

Data set [6] in a line: AUC (0 to 7 hrs) in overnight-fasted Wistar rat at 0.5 mg/kg, po measured upto 7 hrs by quadrupole mass spectrometry coupled UFLC analysis. Conditions: in vivo. Type of data set: ADME, organism-based. Also on record: route oral, dose 0.5 mg/kg, time <=7. The essentials:
(§4)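 Male Wistar rats, conscious and unrestrained, were given the compound in saline at 4 mL/kg, either as an i.v. bolus via the left jugular vein or by oral gavage. Heparinized blood was drawn from a cannula at set times up to 7 h and the plasma analysed by LC-MS/MS. AUC0–7 and AUC0–∞ came from noncompartmental trapezoidal analysis; mean ± SD, n = 5.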

Data set [7] is described as follows: Drug metabolism in human hepatocytes assessed as amide hydrolysis mediated HC-5 metabolite formation at 10 uM incubated upto 2 hrs by LC/UV/MS analysis. Type of data set: ADME, cell-based, Hepatocyte. The essentials: as §2
In data set [8] the test system is SARS-CoV-2. In words: Antiviral activity against SARS coronavirus 2 infected in African green monkey Vero cells assessed as reduction in total viral RNA upto 25 uM measured after 24 hrs post-infection by qRT-PCR analysis. As to conditions: Severe acute respiratory syndrome coronavirus 2, dose microM <=25, time 24.0 hrs. Type of data set: functional, organism-based. An outline of the steps:
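Total viral RNA in treated, SARS-CoV-2-infected Vero cells was quantified by qPCR. Values are mean ± SEM of three independent experiments.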
For orientation: Real-time PCR tracks product formation cycle by cycle.

Data set [9] is described as follows: Stability in rat plasma assessed as compound degradation incubated for 6 hrs by quadrupole mass spectrometry coupled UFLC analysis. Type of data set: ADME, cell-free. An outline of the steps: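 Compound at 1 μM was incubated in rat plasma at 37 °C for 0, 1, 2 and 6 h. Remaining concentration was measured by LC/MS/MS.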
Data set [10] is described as follows: AUC (0 to 7 hrs) in overnight-fasted Wistar rat at 0.1 mg/kg, iv measured upto 7 hrs by quadrupole mass spectrometry coupled UFLC analysis. As to conditions: in vivo. More on the design: route intravenous, dose 0.1 mg/kg, time <=7. Type of data set: ADME, organism-based. An outline of the steps:
as §4

Data set [11] is described as follows: Oral bioavailability in overnight-fasted Wistar rat at 0.5 mg/kg and measured upto 7 hrs by quadrupole mass spectrometry coupled UFLC analysis. Type of data set: ADME, organism-based. Conditions: in vivo. An outline of the steps: as §3
The target of the next data set is Cytochrome P450 3A4 (Homo sapiens, UniProt P08684). In words: Inhibition of CYP3A4 in human liver microsome at 10 uM. Type of data set: toxicity. As to conditions: microsomes. The essentials:
as §1
(Liver microsomes are a subcellular fraction often used to study metabolism.)

The nature of data set [12]: Apparent total clearance in overnight-fasted Wistar rat at 0.5 mg/kg, po measured upto 7 hrs by quadrupole mass spectrometry coupled UFLC analysis. As to conditions: in vivo, read-out: CLt/F (converted). Type of data set: ADME, organism-based. The essentials: as §3
Data set [13] can be described thus: Inhibition of recombinant C-terminal His-tagged SARS coronavirus 1 3CL protease using Boc-Abu-Tle-Leu-Gln-AMC as substrate incubated for 5 mins by Cheng-Prusoff equation analysis. Also on record: species or system Severe acute respiratory syndrome-related coronavirus.
A short description of data set [14]: Drug metabolism in human hepatocytes assessed as CYP450-catalysed oxidative pathway mediated metabolite formation at 10 uM incubated upto 2 hrs by LC/UV/MS analysis. Type of data set: ADME, cell-based, Hepatocyte. The essentials: as §2
Data set [15] in a line: Drug metabolism in rat hepatocytes assessed as amide hydrolysis mediated HC-5 metabolite formation at 10 uM incubated upto 2 hrs by LC/UV/MS analysis. Type of data set: ADME, cell-based, Hepatocyte. The essentials:
as §2

Data set [16] addresses Voltage-gated inwardly rectifying potassium channel KCNH2 (Homo sapiens, UniProt Q12809). Nature of the data set: Inhibition of hERG expressed in CHO cells at > 100 uM by whole-cell patch-clamp voltage-clamp method. Type of data set: toxicity, cell-based. The essentials:
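hERG tail current was recorded by automated whole-cell patch clamp in CHO cells stably expressing hERG at room temperature. The pulse was +40 mV for 500 ms, then a ramp to −80 mV, repeated every 5 s. Compound was applied cumulatively at 5 min intervals. Verapamil served as positive control and DMSO as vehicle.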
In general terms: hERG is a cardiac potassium channel; its block is linked to QT prolongation.

For data set [17], the system named is SARS-CoV-2. Nature of the data set: Antiviral activity against SARS coronavirus 2 infected in African green monkey Vero cells assessed as blockade of viral proliferation at 10 uM incubated for 48 hrs by cytopathic effect assay. Type of data set: functional, organism-based. As to conditions: Severe acute respiratory syndrome coronavirus 2.
Data set [18] in a line: AUC (0 to infinity) in overnight-fasted Wistar rat at 0.1 mg/kg, iv measured upto 7 hrs by quadrupole mass spectrometry coupled UFLC analysis. As to conditions: in vivo. Type of data set: ADME, organism-based. Also on record: route intravenous, dose 0.1 mg/kg, time <=7. The essentials: as §4
Data set [19] is described as follows: MRT (total) in overnight-fasted Wistar rat at 0.5 mg/kg, po measured upto 7 hrs by quadrupole mass spectrometry coupled UFLC analysis. As to conditions: in vivo. Type of data set: ADME, organism-based. An outline of the steps: as §3
Data set [20] in a line: Half life in overnight-fasted Wistar rat at 0.5 mg/kg, po measured upto 7 hrs by quadrupole mass spectrometry coupled UFLC analysis. Type of data set: ADME, organism-based. Conditions: in vivo. The essentials: as §3
A short description of data set [21]: Protein binding in rat plasma incubated for 6 hrs by quadrupole mass spectrometry coupled UFLC analysis. Type of data set: ADME, cell-free. Conditions: read-out: PPB.

Chain of Cytochrome P450 2C9 (P11712 whole entry): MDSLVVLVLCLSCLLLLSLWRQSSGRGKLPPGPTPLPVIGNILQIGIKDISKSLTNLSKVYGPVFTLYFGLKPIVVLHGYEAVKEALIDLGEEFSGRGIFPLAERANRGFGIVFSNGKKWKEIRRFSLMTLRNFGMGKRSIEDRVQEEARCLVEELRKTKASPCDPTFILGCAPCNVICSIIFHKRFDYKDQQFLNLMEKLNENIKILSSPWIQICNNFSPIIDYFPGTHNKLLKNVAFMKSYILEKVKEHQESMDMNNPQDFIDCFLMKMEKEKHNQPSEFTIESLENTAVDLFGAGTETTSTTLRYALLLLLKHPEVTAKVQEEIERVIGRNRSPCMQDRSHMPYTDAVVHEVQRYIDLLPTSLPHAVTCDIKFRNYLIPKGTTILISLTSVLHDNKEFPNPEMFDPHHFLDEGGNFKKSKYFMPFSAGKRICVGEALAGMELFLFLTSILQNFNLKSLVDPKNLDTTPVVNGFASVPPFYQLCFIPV
Chain of Cytochrome P450 3A4 (P08684 whole entry): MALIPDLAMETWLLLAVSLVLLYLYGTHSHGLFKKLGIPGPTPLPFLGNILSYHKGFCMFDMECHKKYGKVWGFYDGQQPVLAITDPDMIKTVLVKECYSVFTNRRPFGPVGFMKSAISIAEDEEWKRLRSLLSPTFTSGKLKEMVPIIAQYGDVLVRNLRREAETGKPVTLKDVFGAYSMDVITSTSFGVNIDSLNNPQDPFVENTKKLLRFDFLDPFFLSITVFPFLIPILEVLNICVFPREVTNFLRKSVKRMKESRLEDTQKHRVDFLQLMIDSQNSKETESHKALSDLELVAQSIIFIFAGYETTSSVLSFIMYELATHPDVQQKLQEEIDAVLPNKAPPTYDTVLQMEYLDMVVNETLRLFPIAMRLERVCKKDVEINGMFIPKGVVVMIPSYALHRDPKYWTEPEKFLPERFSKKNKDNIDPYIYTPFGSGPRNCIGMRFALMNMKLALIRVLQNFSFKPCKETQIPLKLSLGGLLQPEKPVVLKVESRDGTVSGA
Chain of Voltage-gated inwardly rectifying potassium channel KCNH2 (Q12809 whole entry): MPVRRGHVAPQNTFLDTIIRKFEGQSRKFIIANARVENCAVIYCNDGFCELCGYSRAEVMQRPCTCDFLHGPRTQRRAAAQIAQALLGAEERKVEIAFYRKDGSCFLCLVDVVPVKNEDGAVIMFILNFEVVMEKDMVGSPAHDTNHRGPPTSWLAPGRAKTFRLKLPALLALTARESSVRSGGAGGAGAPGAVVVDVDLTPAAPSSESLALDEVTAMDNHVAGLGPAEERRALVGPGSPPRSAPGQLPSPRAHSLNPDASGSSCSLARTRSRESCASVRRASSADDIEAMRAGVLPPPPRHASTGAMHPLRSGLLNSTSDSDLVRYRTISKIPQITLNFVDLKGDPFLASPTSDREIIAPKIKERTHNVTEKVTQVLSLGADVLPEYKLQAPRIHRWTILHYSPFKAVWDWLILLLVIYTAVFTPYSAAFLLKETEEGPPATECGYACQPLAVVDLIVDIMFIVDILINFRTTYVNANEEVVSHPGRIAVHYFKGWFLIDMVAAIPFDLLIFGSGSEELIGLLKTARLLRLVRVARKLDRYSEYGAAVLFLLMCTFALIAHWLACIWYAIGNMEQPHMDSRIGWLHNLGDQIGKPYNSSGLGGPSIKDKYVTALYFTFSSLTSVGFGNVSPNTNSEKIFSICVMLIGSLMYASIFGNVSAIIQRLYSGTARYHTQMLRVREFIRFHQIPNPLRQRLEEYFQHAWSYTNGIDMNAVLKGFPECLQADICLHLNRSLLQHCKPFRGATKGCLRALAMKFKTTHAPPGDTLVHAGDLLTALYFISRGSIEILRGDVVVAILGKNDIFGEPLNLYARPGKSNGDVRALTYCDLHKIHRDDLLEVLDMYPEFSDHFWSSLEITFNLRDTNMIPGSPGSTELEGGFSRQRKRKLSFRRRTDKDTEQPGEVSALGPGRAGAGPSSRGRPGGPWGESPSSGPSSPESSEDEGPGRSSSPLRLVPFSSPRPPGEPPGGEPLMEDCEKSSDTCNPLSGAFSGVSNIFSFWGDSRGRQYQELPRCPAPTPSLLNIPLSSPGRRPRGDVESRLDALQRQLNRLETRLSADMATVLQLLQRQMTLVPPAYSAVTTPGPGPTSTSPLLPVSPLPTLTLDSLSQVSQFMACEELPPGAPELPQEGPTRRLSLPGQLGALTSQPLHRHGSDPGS

Consider `COc1cccc2[nH]c(C(=O)N[C@@H](CC(C)C)C(=O)N[C@@H](C[C@@H]3CCNC3=O)C(=O)c3nc4ccccc4s3)cc12`, for which the “inhibition (INH)” value (at Cytochrome P450 2C9; against Cytochrome P450 3A4; in data set [16]) was “Not Active” throughout. Besides, the Drug metabolism result in data set [1], in data set [2], in data set [4], in [7], in data set [14] and in [15] was “Metabolite_Detected” throughout. In [3], this molecule yielded a Vd of 3.51 L/kg. Besides, the Tmax in [5] was found to be 0.35 h. Also, the exposure AUC(0-t) in data set [6] was determined as 1.59 ng·h/mL; in [10], 19.3 ng·h/mL. The outcome with SARS-CoV-2 [8] and in the data set on SARS-CoV-2 [17] was Active. In addition, the Stability result in data set [9] was “Stable”. Also, the bioavailability in data set [11] worked out at 3.55%. In addition, the CL/F in data set [12] is 2650 mL/min/kg. Moreover, the Ki in data set [13] was 6.3 nM. In addition, in [18], the AUC(0-inf) was 19.7 ng·h/mL. In data set [19], this molecule gave an MRT of 13.2 h. In data set [20], this molecule had a half-life of 9.64 h. Also, in [21], the fraction unbound at 6 h turned out to be 0.01.
